Assay results from ChEMBL document CHEMBL1133652, “Selective protection and functionalization of morphine: synthesis and opioid receptor binding properties of 3-amino-3-desoxymorphine derivatives” (J Med Chem, 2000).

Tests used:
[1] = target: Kappa-type opioid receptor (Cavia porcellus, UniProt P41144); assay: Binding affinity to displace radioligand [3H]U-69593 on Opioid receptor kappa 1 in guinea pig membranes.; format: cell membranes
Mu-type opioid receptor [2] = target: T1, Mu-type opioid receptor (Cavia porcellus, UniProt P97266); assay: (§1) Binding affinity to displace radioligand [3H]DAMGO on Opioid receptor mu 1 in guinea pig membranes.; format: cell membranes
T1 sequence (P97266 whole entry): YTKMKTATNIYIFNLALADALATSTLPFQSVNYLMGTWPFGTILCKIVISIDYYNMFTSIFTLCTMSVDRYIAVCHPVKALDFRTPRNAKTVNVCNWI
Outline: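 Guinea pig brain membranes (500 µg protein) incubated with 12 concentrations of compound and 0.25 nM [3H]DAMGO in 50 mM Tris-HCl pH 7.5, 25 °C, 60 min. Nonspecific binding with 10 µM naloxone. Filtration, washes in cold Tris, scintillation counting. IC50 by log-probit least-squares fit, converted to Ki (Cheng-Prusoff). At least three experiments in triplicate, mean ± SE.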

[3] = Inhibition of adenylyl cyclase activity in membranes of the human SH-SY5Y neuroblastoma cell line.; format: functional, cell-based; parameters: concentration or dose not given beside the values; conditions: concentration not given here
Outline: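 SH-SY5Y membranes (50 µg protein) incubated 15 min at 30 °C with compound at 10 µM final. The mix held 20 mM HEPES pH 7.4, creatine phosphokinase/phosphocreatine, 1 mM phenanthroline, 60 µM IBMX, 0.1 mM GTP and 0.1 mM ATP. Stopped with perchloric acid and neutralized. cAMP measured by [3H]cAMP kit. Reported as % inhibition of basal activity, duplicate, repeated at least three times.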

Mu-type opioid receptor [4] = target: T1, Mu-type opioid receptor; assay: as §1; format: cell membranes; remark: listed apart in the source
[5] = Binding affinity to displace radioligand [3H]naltrindole on Opioid receptor delta 1 in guinea pig membranes.

Kappa-type opioid receptor, sequence (P41144 whole entry): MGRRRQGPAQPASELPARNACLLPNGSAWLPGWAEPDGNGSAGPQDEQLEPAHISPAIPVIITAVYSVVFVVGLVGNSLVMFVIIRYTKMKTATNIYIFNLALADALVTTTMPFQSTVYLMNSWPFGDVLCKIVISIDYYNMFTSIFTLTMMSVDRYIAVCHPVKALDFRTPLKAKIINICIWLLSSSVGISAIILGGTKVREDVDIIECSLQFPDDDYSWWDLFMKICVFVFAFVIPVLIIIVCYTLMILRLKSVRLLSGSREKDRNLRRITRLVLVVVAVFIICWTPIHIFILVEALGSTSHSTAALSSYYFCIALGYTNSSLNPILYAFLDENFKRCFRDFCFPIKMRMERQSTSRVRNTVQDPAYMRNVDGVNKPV

| SMILES | Ki [1] | Ki (Mu-type opioid receptor [2]) | inhibition [3] | Ki (Mu-type opioid receptor [4]) | Ki [5] |
| --- | --- | --- | --- | --- | --- |
| CN1CC[C@]23c4c5ccc(N)c4O[C@H]2[C@@H](O)C=C[C@H]3[C@H]1C5 | 740 nM | 53 nM | 26% | – | – |
| CNc1ccc2c3c1O[C@H]1[C@@H](O)C=C[C@H]4[C@@H](C2)N(C)CC[C@@]341 | 2800 nM | – | 29% | 63 nM | – |
| C[C@@H](NC(=O)[C@@H](N)Cc1ccc(O)cc1)C(=O)NCC(=O)N(C)[C@@H](Cc1ccccc1)C(=O)NCCO | – | – | 58% | – | – |
| CN1CC[C@]23c4c5ccc(Nc6ccccc6)c4O[C@H]2[C@@H](O)C=C[C@H]3[C@H]1C5 | 240 nM | – | 44% | 59 nM | – |
| CN1CC[C@]23c4c5ccc(NCc6ccccc6)c4O[C@H]2[C@@H](O)C=C[C@H]3[C@H]1C5 | 3400 nM | – | 17% | 33 nM | – |
| C[C@H]1[C@H]2Cc3ccc(Nc4ccccc4)cc3[C@@]1(C)CCN2CC1CC1 | – | – | – | – | 5.2 nM |
| CN(C)c1ccc2c3c1O[C@H]1[C@@H](O)C=C[C@H]4[C@@H](C2)N(C)CC[C@@]341 | 290 nM | – | 13% | 240 nM | – |
| C[C@H]1[C@H]2Cc3ccc(N)cc3[C@@]1(C)CCN2CC1CC1 | 1.2 nM | – | – | 1.8 nM | – |
